# Experimental data reported in ChEMBL document CHEMBL4616692, “Structure-Guided Optimization of Replication Protein A (RPA)-DNA Interaction Inhibitors” (ACS Med Chem Lett, 2020).
# Active and inactive are the calls of the source. The calls are words filed in the database; no cut-off is given here.
# Key:
# [1] = Aqueous solubility of compound in unbuffered H2O at pH 7 by absorbance spectroscopy based LC-MS analysis; format: physicochemical; conditions: buffer
# Procedure, shortened: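 Aqueous solubility was measured in three independent determinations and reported as mean and SD.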
# [2] = Inhibition of 5'[32P]-labeled 34 base ssDNA binding to recombinant full length human RPA expressed in Escherichia coli cells preincubated for 30 mins followed by labeled DNA addition and measured after 5 mins by electrophoretic mobility shift assay
# Procedure, shortened: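 Purified heterotrimeric human RPA without tags or modifications, binding to ssDNA read by EMSA. […] IC50 is the mean of at least three independent experiments, reported as mean ± SD.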
# [3] = Drug uptake in human H460 cells at 20 uM incubated for 4 hrs by LC-MS analysis; format: ADME, cell-based; conditions: nci-h460, 4 h
# Procedure, shortened: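 H460 NSCLC cells. Individual points come from three independent determinations and are reported as mean and SD.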
# Salmon testes DNA = experiment: Displacement of SYBR-green from salmon sperm DNA assessed as DNA intercalation by measuring reduction in fluorescence at 5 to 20 uM after 5 mins by fluorescent intercalator displacement assay; format: nucleic-acid assay; conditions: Salmonidae
# Procedure, shortened: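 Sybr-green intercalator bound to DNA. Displacement was read as a fall in fluorescence across a range of compound concentrations. Doxorubicin served as the positive control.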
# Homo sapiens = species on record: Homo sapiens; experiment: Inhibition of 5'[32P]-labeled 34 base ssDNA binding to SUMO-His6-tagged RPA DBD A/B domain (181-432 residues) (unknown origin) expressed in Escherichia coli BL21 (DE3) cells preincubated for 30 mins followed by labeled DNA addition and measured after 5 mins by electrophoretic mobility shift assay
# [4] = Irreversible inhibition of RPA (unknown origin); parameters: species or system Homo sapiens
compound,measurement,setting,value
CCOc1ccc2cc(C3CC(c4ccc(-c5ccc(C(F)(F)F)nc5)cc4)=NN3C(=O)CCCC(=O)O)c(Cl)nc2c1 (stereo not given),solubility,[1],Soluble
same,IC50,[2]; read-out: IC50,4.3 µM
CCOc1ccc2cc(C3CC(c4ccc(I)cc4)=NN3c3cccc(C(=O)O)c3)c(Cl)nc2c1 (stereo not given),IC50,[2],Not Active
CCOc1ccc2cc(C3CC(c4ccc(-c5ccoc5)cc4)=NN3C(=O)CCCC(=O)O)c(Cl)nc2c1 (stereo not given),IC50,[2]; read-out: IC50,6.7 µM
CCOc1ccc2cc(C3CC(c4ccc(-c5ccc(F)nc5)cc4)=NN3C(=O)CCCC(=O)O)c(Cl)nc2c1 (stereo not given),solubility,[1],Soluble
same,IC50,[2]; read-out: IC50,2.6 µM
CCOc1ccc2cc(C3CC(c4ccc(I)cc4)=NN3C(=O)CCCC(=O)NCCCN3CCOCC3)c(Cl)nc2c1 (stereo not given),solubility,[1],Soluble
same,IC50,[2]; read-out: IC50,4.9 µM
same,Drug uptake,[3],Active
same,inhibition,Salmon testes DNA,inactive
C=CC(=O)Oc1ccc(C2=NN(C(=O)CCCC(=O)O)C(c3cc4ccc(OCC)cc4nc3Cl)C2)cc1 (stereo not given),IC50,[2]; read-out: IC50,8.9 µM
CCOc1ccc2cc(C3CC(c4ccc(-c5ccc(Cl)nc5)cc4)=NN3C(=O)CCCC(=O)O)c(Cl)nc2c1 (stereo not given),solubility,[1],Soluble
same,IC50,[2]; read-out: IC50,1.6 µM
same,Drug uptake,[3],Active
same,inhibition,Homo sapiens,Active
same,inhibition,Salmon testes DNA,inactive
CCOc1ccc2cc(C3CC(c4ccc(-c5ccc(Br)nc5)cc4)=NN3C(=O)CCCC(=O)O)c(Cl)nc2c1 (stereo not given),IC50,[2]; read-out: IC50,1 µM
same,inhibition,Homo sapiens,Active
same,inhibition,Salmon testes DNA,inactive
CCOc1ccc2cc(C3CC(c4ccc(-c5ccc(N6CCOCC6)cc5)cc4)=NN3C(=O)CCCC(=O)O)c(Cl)nc2c1 (stereo not given),IC50,[2]; read-out: IC50,3.1 µM
same,inhibition,Homo sapiens,Active
CCOc1ccc2cc(C3CC(c4ccc(-c5cnoc5)cc4)=NN3C(=O)CCCC(=O)O)c(Cl)nc2c1 (stereo not given),IC50,[2]; read-out: IC50,1.7 µM
same,inhibition,Homo sapiens,Active
CCOc1ccc2cc(C3CC(c4ccc(Br)cc4)=NN3C(=O)CCC(=O)O)c(Cl)nc2c1 (stereo not given),IC50,[2]; read-out: IC50,38 µM
CCOc1ccc2cc(C3CC(c4ccc(-c5ccc(C(F)(F)F)nc5)cc4)=NN3C(=O)CCCC(=O)NCCCN3CCOCC3)c(Cl)nc2c1 (stereo not given),solubility,[1],Soluble
same,IC50,[2]; read-out: IC50,5.8 µM
same,Drug uptake,[3],Active
CCOc1ccc2cc(C3CC(c4ccc(I)cc4)=NN3C(=O)CCCC(=O)NCCN3CCOCC3)c(Cl)nc2c1 (stereo not given),IC50,[2]; read-out: IC50,10.5 µM
CCOc1ccc2cc(C3CC(c4ccc([N+](=O)[O-])cc4)=NN3C(=O)CCCC(=O)O)c(Cl)nc2c1 (stereo not given),IC50,[2]; read-out: IC50,> 25 µM
COc1cccc2c1C(=O)c1c(O)c3c(c(O)c1C2=O)C[C@@](O)(C(=O)CO)C[C@@H]3O[C@H]1C[C@H](N)[C@H](O)[C@H](C)O1,inhibition,Salmon testes DNA,Dose-dependent effect
CCOc1ccc2cc(C3CC(c4ccc(I)cc4)=NN3C(=O)CCCC(=O)N3CCOCC3)c(Cl)nc2c1 (stereo not given),IC50,[2]; read-out: IC50,6.6 µM
CC1(C)[C@@H]2CC[C@@]1(C)[C@H](OC(=O)CI)C2,IC50,[4],10 µM
CCOc1ccc2cc(C3CC(c4ccc(-c5ccco5)cc4)=NN3C(=O)CCCC(=O)O)c(Cl)nc2c1 (stereo not given),IC50,[2]; read-out: IC50,2.1 µM
same,inhibition,Homo sapiens,Active
same,inhibition,Salmon testes DNA,inactive
CCOC(=O)CCCC(=O)N1N=C(c2ccc(I)cc2)CC1c1cc2ccc(OCC)cc2nc1Cl (stereo not given),IC50,[2],Not Active
CCOc1ccc2cc(C3CC(c4ccc(Br)cc4)=NN3C(=O)CCCC(=O)NCCCN3CCOCC3)c(Cl)nc2c1 (stereo not given),solubility,[1],Soluble
same,IC50,[2]; read-out: IC50,10 µM
CCOc1ccc2cc(C3CC(c4ccc(O)cc4)=NN3C(=O)CCCC(=O)O)c(Cl)nc2c1 (stereo not given),IC50,[2]; read-out: IC50,> 25 µM
CCOc1ccc2cc(C3CC(c4ccc(I)cc4)=NN3C(=O)CCCC(=O)O)c(Cl)nc2c1 (stereo not given),solubility,[1],Soluble
same,IC50,[2]; read-out: IC50,15.3 to 18 µM
same,Drug uptake,[3],Not Active
CC1(C)[C@@H]2CC[C@@]1(C)[C@H](OC(=O)CBr)C2,IC50,[4],16 µM
CCOc1ccc2cc(C3CC(c4ccc(N)cc4)=NN3C(=O)CCCC(=O)O)c(Cl)nc2c1 (stereo not given),IC50,[2]; read-out: IC50,2.3 µM
same,inhibition,Salmon testes DNA,inactive
CCOc1ccc2cc(C3CC(c4ccc(-c5ccc(F)nc5)cc4)=NN3C(=O)CCCC(=O)NCCCN3CCOCC3)c(Cl)nc2c1 (stereo not given),solubility,[1],Soluble
same,IC50,[2]; read-out: IC50,2.3 µM
same,Drug uptake,[3],Active
CCOc1ccc2cc(C3CC(c4ccc(-c5ccc(Cl)nc5)cc4)=NN3C(=O)CCCC(=O)NCCCN3CCOCC3)c(Cl)nc2c1 (stereo not given),solubility,[1],Soluble
same,IC50,[2]; read-out: IC50,4 µM
same,Drug uptake,[3],Active
same,inhibition,Salmon testes DNA,inactive
CCOc1ccc2cc(C3CC(c4ccc(OC(=O)N5CCOCC5)cc4)=NN3C(=O)CCCC(=O)O)c(Cl)nc2c1 (stereo not given),IC50,[2]; read-out: IC50,> 25 µM
CCOc1ccc2cc(C3CC(c4ccc(Br)cc4)=NN3C(=O)CCCC(=O)O)c(Cl)nc2c1 (stereo not given),solubility,[1],Soluble
same,IC50,[2]; read-out: IC50,19.2 µM
